Laboratory results from ChEMBL document CHEMBL5260844, “Optimization of PDE3A Modulators for SLFN12-Dependent Cancer Cell Killing” (ACS Med Chem Lett, 2019).
Activity calls are given as the source filed them. The calls are words filed in the database; no cut-off is given here.

How the values were obtained:
[1] = tested on: HeLa; assay: Cytotoxicity against human HeLa cells assessed as cell growth inhibition measured after 48 hrs by […] reagent based assay; format: functional
[2] = tested on: A549; assay: Cytotoxicity against human A549 cells assessed as cell growth inhibition upto 10 uM measured after 3 days by […] reagent based assay; details: time 72.0 hrs
[3] = Microsomal stability in human liver microsomes assessed as parent compound remaining measured after 1 hr in presence of NADPH by UHPLC-MS analysis; format: ADME, Microsome; details: read-out: Stability
Procedure, shortened: (§1)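 Test compound incubated with human or mouse liver microsomes. Percent remaining at 1 h reported as the average of three values.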

[4] = Microsomal stability in mouse liver microsomes assessed as parent compound remaining at 1 uM measured after 1 hr in presence of NADPH by UHPLC-MS analysis; format: ADME, Microsome; details: read-out: Stability; procedure, shortened: as §1
[5] = Plasma protein binding in human incubated for 5 hrs by UPLC-MS method; format: ADME, cell-free; details: read-out: PPB (converted)
Procedure, shortened: (§2)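 Plasma protein binding, human and mouse, reported as % bound, average of three values.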

[6] = Plasma protein binding in mouse incubated for 5 hrs by UPLC-MS method; format: ADME, cell-free; details: read-out: PPB (converted); procedure, shortened: as §2
[7] = Stability in human plasma assessed as parent compound remaining after 5 hrs; format: ADME, cell-free; details: read-out: Stability
Procedure, shortened: (§3)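 Human or mouse plasma incubation. Percent parent remaining at 5 h, average of three values.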

[8] = Stability in mouse plasma assessed as parent compound remaining after 5 hrs; format: ADME, cell-free; details: read-out: Stability; procedure, shortened: as §3
[9] = tested on: SK-MEL3; assay: Cytotoxicity against human SK-MEL3 cells assessed as cell growth inhibition upto 10 uM measured after 48 hrs by […] reagent based assay; format: functional; details: SK-MEL3, 48 h
[10] = tested on: HCT-116; assay: Cytotoxicity against human HCT-116 cells assessed as cell growth inhibition upto 10 uM measured after 48 hrs by […] reagent based assay; format: functional
Procedure, shortened: (§4)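 Counterscreen viability assay in HCT116 colorectal cancer cells and IMR90 normal lung fibroblasts, run alongside DNMDP-sensitive lines.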

[11] = tested on: IMR-90; assay: Cytotoxicity against human IMR-90 cells assessed as cell growth inhibition upto 10 uM measured after 48 hrs by […] reagent based assay; format: functional; procedure, shortened: as §4
[12] = biological target: cGMP-inhibited 3',5'-cyclic phosphodiesterase 3A (Homo sapiens, UniProt Q14432); assay: Inhibition of human N-terminal His-GST-tagged recombinant PDE3A (669-end residues) using fluorescent labelled cAMP as substrate
Sequence of cGMP-inhibited 3',5'-cyclic phosphodiesterase 3A (Q14432 whole entry): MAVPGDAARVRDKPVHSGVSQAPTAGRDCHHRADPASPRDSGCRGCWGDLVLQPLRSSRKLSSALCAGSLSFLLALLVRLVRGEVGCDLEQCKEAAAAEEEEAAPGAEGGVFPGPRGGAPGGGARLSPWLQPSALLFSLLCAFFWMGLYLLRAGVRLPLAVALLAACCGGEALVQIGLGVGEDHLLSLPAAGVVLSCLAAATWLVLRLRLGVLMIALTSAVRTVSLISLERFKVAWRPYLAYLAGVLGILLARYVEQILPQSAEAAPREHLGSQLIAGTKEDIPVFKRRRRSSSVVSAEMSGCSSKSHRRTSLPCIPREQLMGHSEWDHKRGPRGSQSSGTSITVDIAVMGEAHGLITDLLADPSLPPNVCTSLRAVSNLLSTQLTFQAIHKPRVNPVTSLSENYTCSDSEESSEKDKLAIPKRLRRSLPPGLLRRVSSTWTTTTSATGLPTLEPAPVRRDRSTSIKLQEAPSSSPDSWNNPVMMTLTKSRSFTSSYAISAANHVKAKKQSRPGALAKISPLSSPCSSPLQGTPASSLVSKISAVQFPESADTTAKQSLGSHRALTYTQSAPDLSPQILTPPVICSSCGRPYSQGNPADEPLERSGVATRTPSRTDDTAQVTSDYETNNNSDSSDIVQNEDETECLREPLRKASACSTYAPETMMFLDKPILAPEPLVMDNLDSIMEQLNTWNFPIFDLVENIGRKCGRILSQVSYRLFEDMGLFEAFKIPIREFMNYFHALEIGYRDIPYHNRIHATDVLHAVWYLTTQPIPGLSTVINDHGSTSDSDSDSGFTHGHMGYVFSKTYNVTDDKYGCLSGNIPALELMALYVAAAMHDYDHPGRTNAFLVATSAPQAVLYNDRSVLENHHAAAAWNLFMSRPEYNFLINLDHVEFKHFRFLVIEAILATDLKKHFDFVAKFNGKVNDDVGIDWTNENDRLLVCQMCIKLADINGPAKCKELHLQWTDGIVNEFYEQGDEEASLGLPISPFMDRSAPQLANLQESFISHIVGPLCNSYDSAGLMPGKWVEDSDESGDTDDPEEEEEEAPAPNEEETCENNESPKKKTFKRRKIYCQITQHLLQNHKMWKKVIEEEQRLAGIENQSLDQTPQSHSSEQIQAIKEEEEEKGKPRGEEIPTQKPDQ

[13] = biological target: cGMP-inhibited 3',5'-cyclic phosphodiesterase 3B (Homo sapiens, UniProt Q13370); assay: Inhibition of human recombinant PDE3B
Sequence of cGMP-inhibited 3',5'-cyclic phosphodiesterase 3B (Q13370 whole entry): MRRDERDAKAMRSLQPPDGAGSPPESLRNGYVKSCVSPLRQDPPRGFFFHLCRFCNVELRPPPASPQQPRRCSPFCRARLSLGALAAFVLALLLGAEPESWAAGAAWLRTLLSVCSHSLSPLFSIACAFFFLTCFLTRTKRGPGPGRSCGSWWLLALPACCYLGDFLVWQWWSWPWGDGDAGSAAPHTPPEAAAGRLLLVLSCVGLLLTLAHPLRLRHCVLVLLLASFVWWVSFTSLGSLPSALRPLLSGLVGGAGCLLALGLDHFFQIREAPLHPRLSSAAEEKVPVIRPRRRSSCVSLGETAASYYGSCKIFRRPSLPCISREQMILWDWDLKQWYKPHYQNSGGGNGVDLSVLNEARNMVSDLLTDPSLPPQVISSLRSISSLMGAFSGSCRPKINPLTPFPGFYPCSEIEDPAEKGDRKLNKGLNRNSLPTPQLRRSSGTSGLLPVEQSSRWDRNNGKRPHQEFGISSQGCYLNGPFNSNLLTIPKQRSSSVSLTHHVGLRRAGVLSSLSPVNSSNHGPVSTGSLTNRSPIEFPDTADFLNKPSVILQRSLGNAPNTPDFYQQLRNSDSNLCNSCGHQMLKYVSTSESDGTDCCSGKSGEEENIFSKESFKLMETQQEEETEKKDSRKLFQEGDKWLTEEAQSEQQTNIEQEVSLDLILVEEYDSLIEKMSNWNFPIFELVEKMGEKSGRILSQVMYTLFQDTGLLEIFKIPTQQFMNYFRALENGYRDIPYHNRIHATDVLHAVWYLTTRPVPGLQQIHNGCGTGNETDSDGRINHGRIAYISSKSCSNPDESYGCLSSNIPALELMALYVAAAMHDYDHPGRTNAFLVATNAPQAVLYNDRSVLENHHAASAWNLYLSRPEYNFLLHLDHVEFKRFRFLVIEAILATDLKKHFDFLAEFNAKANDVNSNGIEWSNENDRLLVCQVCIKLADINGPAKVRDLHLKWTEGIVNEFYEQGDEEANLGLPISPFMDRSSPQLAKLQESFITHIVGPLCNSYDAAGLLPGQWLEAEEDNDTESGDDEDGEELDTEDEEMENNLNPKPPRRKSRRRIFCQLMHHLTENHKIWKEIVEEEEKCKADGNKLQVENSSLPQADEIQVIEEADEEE

[14] = Selectivity ratio, ratio of IC50 for human PDE3A to EC50 for cytotoxicity against human HeLa cells
[15] = Selectivity ratio, ratio of IC50 for human PDE3B to EC50 for cytotoxicity against human HeLa cells

Row | SMILES | EC50 [1] [nM] | Activity [2] | also measured
1 | C/C=C/c1ccc(C2=NNC(=O)C[C@H]2C)cc1 | 8.8 | inactive | –
2 | CC1CC(=O)NN=C1c1ccc(F)c(F)c1 (racemic) | 64 | inactive | remaining at 1 h [3]: 108%; remaining at 1 h, 1 µM [4]: 82%; fraction unbound at 5 h [5]: 0.44; fraction unbound at 5 h [6]: 0.48; remaining at 5 h [7]: 93%; remaining at 5 h [8]: 96%
3 | C[C@H]1CC(=O)NN=C1c1ccc(F)c(F)c1 | > 1000 | inactive | –
4 | C[C@@H]1CC(=O)NN=C1c1ccc(I)cc1 | 7.1 | inactive | –
5 | CCN(CC)c1ccc(C2=NNC(=O)C2(C)C)cc1 | > 1000 | inactive | –
6 | CC(=O)Nc1ccc(C2=NNC(=O)C[C@H]2C)cc1C(C)=O | 130 | inactive | –
7 | C[C@@H]1CC(=O)NN=C1c1ccc(Cl)cc1 | 33 | inactive | EC50 [9]: 29 nM; Activity [10]: inactive; Activity [11]: inactive; remaining at 1 h [3]: 81%; remaining at 1 h, 1 µM [4]: 92%; fraction unbound at 5 h [5]: 0.13; fraction unbound at 5 h [6]: 0.19; remaining at 5 h [7]: 93%; remaining at 5 h [8]: 86%
8 | CC1(C)C(=O)NN=C1c1ccc(N2CCOCC2)cc1 | > 1000 | inactive | –
9 | C[C@@H]1CC(=O)NN=C1c1ccc(F)cc1 | 410 | inactive | –
10 | CC(=O)Nc1ccc(C2=NNC(=O)C[C@H]2C)cc1Br | 21 | inactive | –
11 | CC1CC(=O)NN=C1c1ccc(N2CCOCC2)c(F)c1 (racemic) | 2.8 | inactive | remaining at 1 h [3]: 109%; remaining at 1 h, 1 µM [4]: 102%; fraction unbound at 5 h [5]: 0.43; fraction unbound at 5 h [6]: 0.45; remaining at 5 h [7]: 80%; remaining at 5 h [8]: 101%
12 | C[C@@H]1CC(=O)NN=C1c1ccc(N2CCOCC2)cc1 | 13 | inactive | –
13 | CC(=O)Nc1ccc(C2=NNC(=O)C[C@H]2C)cc1 | > 1000 | inactive | IC50 [12]: 24 nM; IC50 [13]: 16 nM
14 | C[C@@H]1CC(=O)NN=C1c1ccc(-n2cnnc2)cc1 | > 1000 | inactive | –
15 | C[C@@H]1CC(=O)NN=C1c1ccc(N2CCOCC2)c(Cl)c1 | 4.5 | inactive | –
16 | CCNc1ccc(C2=NNC(=O)C[C@H]2C)cc1[N+](=O)[O-] | 1.1 | inactive | –
17 | C[C@@H]1CC(=O)NN=C1c1ccc(-c2cncnc2)cc1 | 13 | inactive | Activity [10]: inactive; Activity [11]: inactive; remaining at 1 h [3]: 83%; remaining at 1 h, 1 µM [4]: 105%; fraction unbound at 5 h [5]: 0.44; fraction unbound at 5 h [6]: 0.46; remaining at 5 h [7]: 104%; remaining at 5 h [8]: 108%
18 | CC1(C)C(=O)NN=C1c1ccc(N)cc1 | > 1000 | inactive | –
19 | C[C@@H]1CC(=O)NN=C1c1ccc(N2CCN(C)CC2)cc1 | 310 | inactive | EC50 [9]: 684 nM; IC50 [12]: 2000 nM; IC50 [13]: 3500 nM; Ratio IC50/EC50 [14]: 2.4; Ratio IC50/EC50 [15]: 2.4
20 | CC(=O)Nc1ccc(C2=NNC(=O)C[C@H]2C)cc1N | > 1000 | inactive | –

Row | SMILES | EC50 [1] [nM] | Activity [2] | also measured
21 | CCN(CC)c1ccc(C2=NNC(=O)CC2C)cc1NC(C)=O (stereo unspecified) | > 1000 | inactive | –
22 | C[C@@H]1CC(=O)NN=C1c1ccc(C2CCCCC2)cc1 | 7.7 | inactive | Activity [10]: inactive; Activity [11]: inactive
23 | CC(=O)Nc1ccc(C2=NNC(=O)C[C@H]2C)cc1Cl | 24 | inactive | EC50 [9]: 31 nM; IC50 [12]: 8 nM; IC50 [13]: 10 nM; Ratio IC50/EC50 [14]: 0.38; Ratio IC50/EC50 [15]: 0.38
24 | CC(=O)Nc1ccc(C2=NNC(=O)C[C@H]2C)cc1[N+](=O)[O-] | 4.9 | inactive | EC50 [9]: 4.2 nM; Activity [10]: inactive; Activity [11]: inactive
25 | CCN(CC)c1ccc(C2=NNC(=O)C[C@H]2C)cc1 | 3.3 | inactive | –
26 | CCN1N=C(c2ccc(N(CC)CC)c([N+](=O)[O-])c2)C(C)CC1=O (racemic) | > 1000 | inactive | Activity [10]: inactive; Activity [11]: inactive
27 | C[C@@H]1CC(=O)NN=C1c1ccc(N)cc1 | > 1000 | inactive | –
28 | C[C@@H]1CC(=O)NN=C1c1ccc(C2=CCCCC2)cc1 | 2.2 | inactive | –
29 | CCN(CC)c1ccc(C2=NNC(=O)CC2C)cc1N (stereo unspecified) | 240 | inactive | –
30 | CCCc1ccc(C2=NNC(=O)C[C@H]2C)cc1 | 16 | inactive | –
31 | C[C@H]1CC(=O)NN=C1c1ccc(N2CCOCC2)c(F)c1 | > 1000 | inactive | Activity [10]: inactive; Activity [11]: inactive
32 | Cc1nc2cc(C3=NNC(=O)C[C@H]3C)ccc2[nH]1 | > 1000 | inactive | –
33 | CC1CC(=O)NN=C1c1ccc(N2CCOCC2)cc1 (racemic) | 36 | inactive | EC50 [9]: 11 nM; Activity [10]: inactive; Activity [11]: inactive; IC50 [12]: 120 nM; IC50 [13]: 260 nM; Ratio IC50/EC50 [14]: 2.4; Ratio IC50/EC50 [15]: 2.4; remaining at 1 h [3]: 94%; remaining at 1 h, 1 µM [4]: 99%; fraction unbound at 5 h [5]: 0.53; fraction unbound at 5 h [6]: 0.58; remaining at 5 h [7]: 87%; remaining at 5 h [8]: 105%
34 | CCN(CC)c1ccc(C2=NNC(=O)C[C@H]2C)cc1[N+](=O)[O-] | 3.8 | inactive | –
35 | CCNc1ccc(C2=NNC(=O)C[C@H]2C)cc1 | 71 | inactive | –
36 | CC1(C)C(=O)NN=C1c1ccc(Cl)cc1 | > 1000 | inactive | –
37 | C#Cc1cc(C2=NNC(=O)C[C@H]2C)ccc1NC(C)=O | 65 | inactive | –
38 | C[C@@H]1CC(=O)NN=C1c1ccc(F)c(F)c1 | 22 | inactive | Activity [10]: inactive; Activity [11]: inactive
39 | CCN(CC)c1ccc(C2=NNC(=O)CC2C)cc1 (racemic) | 8.8 | inactive | remaining at 1 h [3]: 89%; remaining at 1 h, 1 µM [4]: 26%; fraction unbound at 5 h [5]: 0.1; fraction unbound at 5 h [6]: 0.1; remaining at 5 h [7]: 104%; remaining at 5 h [8]: 96%
40 | C[C@@H]1CC(=O)NN=C1c1ccc(Cl)c(Cl)c1 | 4.5 | inactive | EC50 [9]: 5.6 nM; IC50 [12]: 8 nM; IC50 [13]: 14 nM; Ratio IC50/EC50 [14]: 2.4; Ratio IC50/EC50 [15]: 2.4
